Experimental data taken from ChEMBL document CHEMBL4406806, “Design, Synthesis, and Characterization of Ogerin-Based Positive Allosteric Modulators for G Protein-Coupled Receptor 68 (GPR68)” (J Med Chem, 2019).
Activity calls are given as the source filed them. The calls are words filed in the database; no cut-off is given here.

Columns and labels:
Assay type in all cases: functional, cell-based
[1] = biological target: G-protein coupled receptor 68 (Homo sapiens) (UniProt Q15743); assay: (§1) Positive allosteric modulation of human GPR68 expressed in HEK293T cells co-expressing Gs assessed as stimulation of proton-mediated cAMP production by measuring efficacy cooperativity in HBSS buffer containing pH 6.8 to 8.2 HEPES/pH 8.3 to 8.6 TAPS measured after 20 to 30 mins in presence of PDE inhibitor Ro 20-1724 by luciferase-glo reporter gene assay
How it was run: (§2)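 Transient co-transfection of HEK293T with receptor and GloSensor plasmids using PEI, overnight, then replated in DMEM + 1% dFBS for 6–24 h. Luciferin 3.5 mM loaded for 1 h at 37 °C in HBSS/20 mM TAPS, pH 8.40. Proton series: Ca/Mg-free HBSS with MES (pH 5.60–6.70), HEPES (6.80–8.20) or TAPS (8.30–8.60), plus 10 μM Ro 20-1724. BSA 1 mg/mL added where solubility required. Luminescence read at 20–30 min. At least six 16-point proton curves across modulator concentrations, quadruplicate, ≥3 independent assays.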

[2] = biological target: G-protein coupled receptor 68 (Homo sapiens) (UniProt Q15743); assay: as §1, with “allosteric index” for “efficacy cooperativity”; how it was run: as §2
[3] = biological target: G-protein coupled receptor 68 (Homo sapiens) (UniProt Q15743); assay: as §1, with “allosteric affinity” for “efficacy”; how it was run: as §2
[4] = biological target: G-protein coupled receptor 68 (Homo sapiens) (UniProt Q15743); assay: as §1, with “allosteric binding affinity” for “efficacy cooperativity”; how it was run: as §2

G-protein coupled receptor 68 (Homo sapiens), sequence (Q15743 whole entry): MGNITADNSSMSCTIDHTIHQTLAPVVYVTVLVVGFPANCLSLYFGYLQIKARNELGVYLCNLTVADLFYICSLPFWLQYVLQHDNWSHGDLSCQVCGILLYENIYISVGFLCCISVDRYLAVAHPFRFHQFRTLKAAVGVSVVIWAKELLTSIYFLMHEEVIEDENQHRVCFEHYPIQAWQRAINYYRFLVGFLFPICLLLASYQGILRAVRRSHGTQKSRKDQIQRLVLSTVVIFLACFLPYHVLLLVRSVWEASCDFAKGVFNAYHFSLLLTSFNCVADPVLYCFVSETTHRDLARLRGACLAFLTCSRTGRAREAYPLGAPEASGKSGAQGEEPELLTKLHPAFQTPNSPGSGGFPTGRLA

Structure (SMILES) | log(activity) [1] | Activity index [2] | log(activity) [3] | Activity_index [2] | pKb [4]
Nc1nc(NCCc2ccc(Oc3ccccc3)cc2)nc(-c2c(F)cccc2CO)n1 | -0.06 | 6.14 | 1.14 |  | 
Nc1nc(NCCCCc2ccccc2)nc(-c2c(F)cccc2CO)n1 | 0.06 | 5.34 | 1.24 |  | 
Cc1ccc(CNc2nc(N)nc(-c3ccccc3CO)n2)cc1 | 0.32 | 5.6 | 0.9 |  | 
Nc1nc(NCCCCc2ccc(Oc3ccccc3)cc2)nc(-c2ccccc2CO)n1 | 0.09 | 5.94 | 1.03 |  | 
COc1ccc(CNc2nc(N)nc(-c3ccccc3CO)n2)cc1 | 0.49 | 4.61 | 0.78 |  | 
Nc1nc(NCc2ccc(OC3CC3)cc2)nc(-c2ccccc2CO)n1 | 0.04 | 5.77 | 0.67 |  | 
Nc1nc(NCc2ccc(Oc3ccccc3)cc2)nc(-c2cc(Cl)ccc2CO)n1 | 0.03 | 5.78 | 1.05 |  | 
Cc1cccc(CNc2nc(N)nc(-c3c(F)cccc3CO)n2)c1 | 0.14 | 5.42 | 0.84 |  | 
Nc1nc(NCc2ccccc2F)nc(-c2c(F)cccc2CO)n1 | 0.09 | 5.4 | 1.09 |  | 
Nc1nc(NCc2ccccc2C(F)(F)F)nc(-c2ccccc2CO)n1 | 0.31 | 5.96 | 0.6 |  | 
COc1ccccc1CNc1nc(N)nc(-c2ccccc2CO)n1 | 0.06 | 5.03 | 0.98 |  | 
Nc1nc(NCCc2ccccc2)nc(-c2c(F)cccc2CO)n1 | 0.03 | 6.13 | 1.06 |  | 
Nc1nc(NCCCc2ccc(Oc3ccccc3)cc2)nc(-c2c(F)cccc2CO)n1 | 0.01 | 6.1 | 1.15 |  | 
Nc1nc(NCc2ccc(C(F)(F)F)cc2)nc(-c2ccccc2CO)n1 | 0.3 | 6.1 | 0.78 |  | 
Nc1nc(NCCCc2ccc(Oc3ccccc3)cc2)nc(-c2ccccc2CO)n1 | -0.01 | 5.84 | 1.19 |  | 
Nc1nc(NCc2ccc(F)cc2)nc(-c2c(F)cccc2CO)n1 | 0.09 | 5.55 | 1.01 |  | 
Nc1nc(NCCCCc2ccccc2)nc(-c2cc(Cl)ccc2CO)n1 | 0.06 | 6.14 | 1.09 |  | 
Nc1nc(NCCc2ccc(Oc3ccccc3)cc2)nc(-c2ccccc2CO)n1 | 0.03 | 5.9 | 0.83 |  | 
Nc1nc(NCCCc2ccccc2)nc(-c2c(F)cccc2CO)n1 | 0.02 | 5.67 | 1.19 |  | 
Nc1nc(NCc2cccc(C(F)(F)F)c2)nc(-c2ccccc2CO)n1 | 0.32 | 6.07 | 0.64 |  | 
CC(C)Oc1ccc(CNc2nc(N)nc(-c3ccccc3CO)n2)cc1 | 0.17 | 5.69 | 0.53 |  | 
CCOc1ccc(-c2nc(N)nc(NCc3ccccc3)n2)c(CO)c1 | 0.1 | 5.34 | 0.87 |  | 
COc1cccc(-c2nc(N)nc(NCc3ccccc3)n2)c1CO | 0.3 | 4.86 | 0.4 |  | 
CCOc1ccc(CNc2nc(N)nc(-c3ccccc3CO)n2)cc1 | -0.01 | 5.57 | 0.81 |  | 
Nc1nc(NCCc2ccc(Oc3ccccc3)cc2)nc(-c2cc(Cl)ccc2CO)n1 | -0.04 | 5.87 | 1.39 |  | 
COc1ccccc1CNc1nc(N)nc(-c2c(F)cccc2CO)n1 | -0.12 | 5.11 | 1.12 |  | 

Now from value to molecule:

log(activity) [1] | Activity index [2] | log(activity) [3] | Activity_index [2] | pKb [4] | Structure (SMILES)
0.23 | 5.94 | 0.64 |  |  | Nc1nc(NCc2ccccc2Cl)nc(-c2ccccc2CO)n1
0.33 | 5.57 | 0.54 |  |  | Cc1ccccc1CNc1nc(N)nc(-c2ccccc2CO)n1
0.18 | 4.77 | 0.61 |  |  | COc1ccc(CO)c(-c2nc(N)nc(NCc3ccccc3)n2)c1
0.4 | 5.04 | 0.72 |  |  | Nc1nc(Nc2ccccc2)nc(-c2ccccc2CO)n1
0.14 | 4.97 | 0.46 |  |  | COc1ccc(-c2nc(N)nc(NCc3ccccc3)n2)c(CO)c1
inactive |  | inactive | inactive | inactive | CC(O)c1ccccc1-c1nc(N)nc(NCc2ccccc2)n1 (stereo not given)
-0.12 | 5.56 | 1.25 |  |  | Nc1nc(NCc2ccccc2)nc(-c2c(Cl)cccc2CO)n1
inactive |  | inactive | inactive | inactive | CC(=O)c1ccccc1-c1nc(N)nc(NCc2ccccc2)n1
inactive |  | inactive | inactive | inactive | Nc1cc(-c2ccccc2CO)nc(NCc2ccccc2)n1
0.31 | 5.56 | 0.98 |  |  | Nc1nc(NCc2ccccc2F)nc(-c2ccccc2CO)n1
0.33 | 5.55 | 0.7 |  |  | Nc1nc(NCc2cccc(F)c2)nc(-c2ccccc2CO)n1
0.27 | 4.86 | 0.59 |  |  | Nc1nc(NCc2ccccc2)nc(-c2cccc(F)c2CO)n1
0.27 | 5.74 | 0.56 |  |  | CC(C)Oc1ccc(-c2nc(N)nc(NCc3ccccc3)n2)c(CO)c1
0.46 | 5.9 | 0.48 |  |  | Nc1nc(NCc2cccc(Cl)c2)nc(-c2ccccc2CO)n1
inactive |  | inactive | inactive | inactive | Cc1ccccc1-c1nc(N)nc(NCc2ccccc2)n1
0.36 | 5.42 | 1.09 |  |  | Nc1nc(NCc2ccc(F)cc2)nc(-c2ccccc2CO)n1

log(activity) [1] | Activity index [2] | log(activity) [3] | Activity_index [2] | pKb [4] | Structure (SMILES)
0.23 | 5.22 | 0.89 |  |  | COc1cccc(CNc2nc(N)nc(-c3ccccc3CO)n2)c1
0 | 6.14 | 0.95 |  |  | Nc1nc(NCc2ccc(Oc3ccccc3)cc2)nc(-c2ccccc2CO)n1
0.09 | 5.78 | 1.2 |  |  | Nc1nc(NCc2ccccc2)nc(-c2cc(Cl)ccc2CO)n1
0.3 | 5.01 | 0.86 |  |  | NCc1ccccc1-c1nc(N)nc(NCc2ccccc2)n1
 |  | inactive | inactive | inactive | COc1cccc(CO)c1-c1nc(N)nc(NCc2ccccc2)n1
0.08 | 6.11 | 0.81 |  |  | Nc1nc(NCCCc2ccccc2)nc(-c2ccccc2CO)n1
0.11 | 5.87 | 1.01 |  |  | Nc1nc(NCc2ccccc2)nc(-c2ccc(Cl)cc2CO)n1
0.37 | 5.36 | 0.48 |  |  | CNc1nc(NCc2ccccc2)nc(-c2ccccc2CO)n1
0.2 | 5.69 | 0.91 |  |  | Nc1nc(NCc2ccccc2)nc(-c2cc(F)ccc2CO)n1
0.25 | 5.57 | 0.92 |  |  | Cc1cccc(CNc2nc(N)nc(-c3ccccc3CO)n2)c1
0.24 | 5.62 | 0.88 |  |  | Nc1nc(NCCc2ccccc2)nc(-c2ccccc2CO)n1
0.24 | 5.46 | 0.64 |  |  | Nc1nc(NCc2ccccc2)nc(-c2ccc(F)cc2CO)n1
inactive |  | inactive | inactive | inactive | CNCc1ccccc1-c1nc(N)nc(NCc2ccccc2)n1
0.35 | 5.19 | 1.15 |  |  | Nc1nc(NCc2ccccc2)nc(-c2c(F)cccc2CO)n1
inactive |  | inactive | inactive | inactive | Nc1nc(NCc2ccccc2)nc(-c2ccccc2)n1
0.25 | 5.34 | 0.47 |  |  | CCNc1nc(NCc2ccccc2)nc(-c2ccccc2CO)n1
